The values that follow come from the array DNA melting data of Ke et al. (doi:10.1101/2024.01.08.574731).

A short description of series [1]: folding enthalpy; higher = less favourable; fluorescence melt of hairpins on a sequencing array, two-state fit. The conditions noted are these: sodium 0.088 M. An outline of the steps:
(§1)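 Hairpins were imaged by Cy3 fluorescence on a sequenced MiSeq flow cell with annealed Cy3 and quencher oligos, in 50 mM Na-HEPES pH 8.0, 25 mM NaCl, in 2.5 °C steps up to 60 °C. Bootstrapped two-state fits of normalised signals gave melting temperature and folding enthalpy. Four replicates were combined by inverse variance, and fitted temperatures were raised by 9.35 °C to match UV melts.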

A short description of series [2]: melting temperature; fluorescence melt of hairpins on a sequencing array, two-state fit, raised by 9.35 °C to match UV melts. The note with it: sodium 0.088 M. An outline of the steps: as §1

On to GATCGATTTTTCGATC ((((((....)))))), for which the folding enthalpy in series [1] was -44.3 kcal/mol. Further, in series [2], the Tm was found to be 54.7 °C.
In the case of GATCGCAAAAGCGATC ((((((....)))))), in series [1], the folding enthalpy is -29.1 kcal/mol. For the same sequence, in series [2], the Tm worked out at 61.9 °C.
The corresponding values for GATCGCAAAGGCGATC ((((((....)))))) are -41.9 kcal/mol and 63.9 °C.
Consider GATCGCAACAGCGATC ((((((....)))))), for which, in series [1], the folding enthalpy was -35.4 kcal/mol. For the same sequence, the Tm in series [2] was 69.1 °C.
As for GATCGCACAAGCGATC ((((((....)))))), the folding enthalpy in series [1] was -37 kcal/mol. For the same sequence, in series [2], the Tm was 69.3 °C.
The corresponding values for GATCGCACATGCGATC ((((((....)))))) are -39.8 kcal/mol and 68.3 °C.
The like results for GATCGCACCAGCGATC ((((((....)))))) were, in that order, -31.2 kcal/mol and 69.3 °C.
As for GATCGCACCTGCGATC ((((((....)))))), the folding enthalpy in series [1] is -32.3 kcal/mol. Moreover, the Tm in series [2] was found to be 69.2 °C.
Take GATCGCACGAAAGTGATC (((..(((....)))))): in series [1], the folding enthalpy is -16.3 kcal/mol. For the same sequence, the Tm in series [2] is 36.4 °C.
For GATCGCAGAGGCGATC ((((((....)))))), the folding enthalpy in series [1] is -35.8 kcal/mol. The Tm in series [2] was determined as 66.8 °C.
As to GATCGCAGGGGCGATC ((((((....)))))), the folding enthalpy in series [1] was -34.1 kcal/mol. Besides, in series [2], the Tm was determined as 67.5 °C.
Take GATCGCAGGTGCGATC ((((((....)))))): in series [1], the folding enthalpy is -39.8 kcal/mol. Also, in series [2], the Tm is 68.4 °C.
For the sequence GATCGCAGTGCGATC ((((((...)))))), the folding enthalpy in series [1] was -30.1 kcal/mol. In series [2], the Tm came out at 67.6 °C.
For GATCGCAGTGGCGATC ((((((....)))))), in series [1], the folding enthalpy was -31.5 kcal/mol. For the same sequence, in series [2], the Tm worked out at 67.5 °C.
On to GATCGCATACGCGATC ((((((....)))))), for which, in series [1], the folding enthalpy was -36.1 kcal/mol. Moreover, the Tm in series [2] came out at 69.3 °C.
Take GATCGCATCGGCGATC ((((((....)))))): the folding enthalpy in series [1] is -33.6 kcal/mol. In addition, the Tm in series [2] amounted to 68.8 °C.
The like results for GATCGCATGGGCGATC ((((((....)))))) were, in that order, -40.5 kcal/mol and 68.5 °C.
With GATCGCATGTGCGATC ((((((....)))))), the folding enthalpy in series [1] is -37.8 kcal/mol. Moreover, the Tm in series [2] came to 68.3 °C.
As to GATCGCCACCGCGATC ((((((....)))))), in series [1], the folding enthalpy is -40.2 kcal/mol. For the same sequence, in series [2], the Tm turned out to be 67.1 °C.
In the case of GATCGCCAGCGCGATC ((((((....)))))), in series [1], the folding enthalpy is -33.3 kcal/mol. Also, the Tm in series [2] is 63.7 °C.
With GATCGCCCACGCGATC ((((((....)))))), the folding enthalpy in series [1] is -35 kcal/mol. Besides, the Tm in series [2] is 68.1 °C.
The like results for GATCGCCCCGGCGATC ((((((....)))))) were, in that order, -33 kcal/mol and 69.2 °C.
GATCGCCCTTGCGATC ((((((....)))))): in series [1], the folding enthalpy was -29.8 kcal/mol. The Tm in series [2] turned out to be 66.9 °C.
Take GATCGCCTAGCGATC ((((((...)))))): the folding enthalpy in series [1] is -30.6 kcal/mol. The Tm in series [2] turned out to be 68.6 °C.
For GATCGCCTTCGCGATC ((((((....)))))), the folding enthalpy in series [1] is -41 kcal/mol. Further, the Tm in series [2] amounted to 68.4 °C.
As for GATCGCGAAAGCGAAATC ((((((....)))..))), the folding enthalpy in series [1] is -9.22 kcal/mol. Besides, the Tm in series [2] is 37.2 °C.
As to GATCGCGAAAGCGCAATC ((((((....)))..))), in series [1], the folding enthalpy was -7.96 kcal/mol. Besides, the Tm in series [2] came to 23.1 °C.
The corresponding values for GATCGCGAGCGCGATC ((((((....)))))) are -35.4 kcal/mol and 67.2 °C.
For GATCGCGCGAAAGCGATC (((..(((....)))))), the folding enthalpy in series [1] is -25.8 kcal/mol. Also, the Tm in series [2] stood at 60.1 °C.
Regarding GATCGCGGAAACGCGACC (.(((((....))))).), in series [1], the folding enthalpy was -10.5 kcal/mol. In series [2], the Tm is 49.2 °C.
The like results for GATCGCTACCGCGATC ((((((....)))))) were, in that order, -35.1 kcal/mol and 68.2 °C.
The corresponding values for GATCGCTAGTGCGATC ((((((....)))))) are -35.2 kcal/mol and 67 °C.
The corresponding values for GATCGCTATGGCGATC ((((((....)))))) are -30.2 kcal/mol and 69.1 °C.
In the case of GATCGCTCGCGCGATC ((((((....)))))), the folding enthalpy in series [1] is -31.7 kcal/mol. For the same sequence, the Tm in series [2] stood at 67.4 °C.
The corresponding values for GATCGCTCTCGCGATC ((((((....)))))) are -34.2 kcal/mol and 67.6 °C.
In the case of GATCGCTCTTGCGATC ((((((....)))))), the folding enthalpy in series [1] is -38.9 kcal/mol. In addition, the Tm in series [2] was determined as 68 °C.
GATCGCTGATGCGATC ((((((....)))))): in series [1], the folding enthalpy was -34.8 kcal/mol. Besides, the Tm in series [2] is 67.2 °C.
In the case of GATCGCTGGCGCGATC ((((((....)))))), the folding enthalpy in series [1] is -35.7 kcal/mol. In series [2], the Tm is 65.9 °C.
